The source made the active and inactive calls. No cut-off for these calls is given here.
Legend:
[1] = Antioxidant activity assessed as inhibition of ABTS free radical generation after 20 mins by UV spectrophotometric analysis relative to control; type: functional
Procedure, shortened: (§1)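 ABTS radical cation formed by mixing ABTS diammonium salt (96 mg) and potassium persulfate (33 mg) in 25 mL 0.1 M phosphate buffer pH 7.0, then left in the dark at room temperature for 16 h before use. Samples made fresh as 2 mM stocks in methanol/phosphate buffer 1:1 and assayed in triplicate. Absorbance read at 734 nm; %I = (A_blank − A_sample)/A_blank.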

[2] = Antioxidant activity assessed as inhibition of ABTS free radical generation at 17 uM after 20 mins by UV spectrophotometric analysis relative to control; type: functional; procedure, shortened: as §1
[3] = Antioxidant activity assessed as inhibition of ABTS free radical generation at 33 uM after 20 mins by UV spectrophotometric analysis relative to control; type: functional
Procedure, shortened: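 ABTS radical cation was generated from ABTS diammonium salt and potassium persulfate in 0.1 M phosphate buffer, pH 7.0, and left in the dark at room temperature for 16 h before use. Sample stocks (2 mM) were freshly prepared in methanol/phosphate buffer 1:1 and tested in triplicate. Absorbance was read at 734 nm, with inhibition calculated as %I = (A_blank − A_sample)/A_blank.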

[4] = biological target: Glutamate receptor ionotropic, NMDA 2B (Rattus norvegicus, UniProt Q00960); assay: Displacement of [3H]-ifenprodil from Wistar rat cerebral cortex GluN2B after 120 mins; type: tissue-based
Chain of Glutamate receptor ionotropic, NMDA 2B (Q00960 whole entry): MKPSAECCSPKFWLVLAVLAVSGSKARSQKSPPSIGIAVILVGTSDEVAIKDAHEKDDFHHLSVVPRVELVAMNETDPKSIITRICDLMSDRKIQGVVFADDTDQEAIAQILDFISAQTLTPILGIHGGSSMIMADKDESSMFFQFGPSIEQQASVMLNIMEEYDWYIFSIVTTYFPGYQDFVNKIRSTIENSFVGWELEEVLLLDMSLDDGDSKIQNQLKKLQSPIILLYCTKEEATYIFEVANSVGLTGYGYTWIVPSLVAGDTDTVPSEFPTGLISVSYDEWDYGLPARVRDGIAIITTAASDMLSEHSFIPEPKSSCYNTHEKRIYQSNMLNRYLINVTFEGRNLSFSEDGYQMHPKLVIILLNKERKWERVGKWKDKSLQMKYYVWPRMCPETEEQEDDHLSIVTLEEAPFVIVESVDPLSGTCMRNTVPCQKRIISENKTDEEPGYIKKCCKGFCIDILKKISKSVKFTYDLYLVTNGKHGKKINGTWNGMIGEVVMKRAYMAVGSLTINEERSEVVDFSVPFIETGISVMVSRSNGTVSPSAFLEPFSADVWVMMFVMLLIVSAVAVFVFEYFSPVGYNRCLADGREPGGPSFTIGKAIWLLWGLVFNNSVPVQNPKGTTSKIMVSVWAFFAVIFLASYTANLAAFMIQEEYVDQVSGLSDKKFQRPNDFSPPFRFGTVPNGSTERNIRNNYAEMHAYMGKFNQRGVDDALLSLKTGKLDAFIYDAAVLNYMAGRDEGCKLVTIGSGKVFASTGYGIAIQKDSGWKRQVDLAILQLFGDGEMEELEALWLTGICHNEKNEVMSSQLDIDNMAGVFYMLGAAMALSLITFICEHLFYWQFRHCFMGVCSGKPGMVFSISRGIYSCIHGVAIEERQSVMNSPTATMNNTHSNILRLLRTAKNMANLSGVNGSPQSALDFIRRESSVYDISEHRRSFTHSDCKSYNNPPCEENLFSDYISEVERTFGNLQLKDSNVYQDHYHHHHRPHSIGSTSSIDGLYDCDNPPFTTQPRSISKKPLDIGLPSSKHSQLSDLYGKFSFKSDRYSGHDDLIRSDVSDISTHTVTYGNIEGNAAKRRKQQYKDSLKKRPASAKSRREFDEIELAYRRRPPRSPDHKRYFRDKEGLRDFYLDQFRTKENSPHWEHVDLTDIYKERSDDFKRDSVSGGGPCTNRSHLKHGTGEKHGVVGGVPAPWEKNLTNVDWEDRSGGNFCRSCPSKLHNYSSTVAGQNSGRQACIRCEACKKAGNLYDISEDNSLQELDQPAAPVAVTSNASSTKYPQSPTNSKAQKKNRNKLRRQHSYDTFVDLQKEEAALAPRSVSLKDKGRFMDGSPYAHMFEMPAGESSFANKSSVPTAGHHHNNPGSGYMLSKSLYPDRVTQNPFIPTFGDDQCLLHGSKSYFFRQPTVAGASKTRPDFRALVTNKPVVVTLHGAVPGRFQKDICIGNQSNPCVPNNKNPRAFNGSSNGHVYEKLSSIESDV
Procedure, shortened: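 Membranes from cerebral cortices of male Wistar-derived rats (175 g) prepared in Tris–HCl pH 7.4. A 5 mg aliquot was incubated with 2 nM [3H]ifenprodil plus 5 μM GBR-12909, which blocks non-polyamine-sensitive sites, for 120 min at 4 °C. Nonspecific binding defined with 10 μM ifenprodil. Membranes filtered, washed and counted. Three test concentrations run in duplicate.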

| SMILES | inhibition [1] | inhibition [2] | inhibition [3] [%] | IC50 [4] [nM] |
| --- | --- | --- | --- | --- |
| O=C(C(=O)N1CCC(Cc2ccccc2)CC1)c1c[nH]c2cc(O)ccc12 | Dose-dependent effect | 70.7% | – | – |
| O=C(C(=O)N1CCC(Cc2ccccc2)CC1)c1c[nH]c2ccc(O)cc12 | Dose-dependent effect | 80.1% | – | – |
| COc1ccc2[nH]ccc2c1 | – | inactive | 47.6 | – |
| c1ccc2[nH]ccc2c1 | – | inactive | 25 | – |
| O=C(O)c1cc(O)c(O)c(O)c1 | – | > 94.1% | – | – |
| O=C(O)/C=C/c1ccc(O)c(O)c1 | – | 71.5% | – | – |
| O=C(CN1CCC(Cc2ccccc2)CC1)c1c[nH]c2ccc(O)cc12 | Dose-dependent effect | > 92.1% | – | – |
| O=C(NC1CCN(CC(=O)c2c[nH]c3ccc(O)cc23)CC1)c1ccc(O)c(O)c1 | Dose-dependent effect | > 94.1% | – | 660 |
| O=C(CN1CCC(Cc2ccccc2)CC1)c1c[nH]c2cc(O)ccc12 | Dose-dependent effect | > 93.9% | – | – |

Source: ChEMBL document CHEMBL2412984, “Indole derivatives as dual-effective agents for the treatment of neurodegenerative diseases: synthesis, biological evaluation, and molecular modeling studies” (Bioorg Med Chem, 2013)
